SUMO Mot1 rescue = SUMOylation pathway inhibition by Mot1-301 growth rescue | AID 2716 | S. cerevisiae Mot1-301 growth rescue, ATP luminescence, 38.5C; percent above DMSO median, 100 means doubled | hit rate 1% among 320,000 | growth rescue, % at 18.8 µM;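 active = every valid replicate shows activation above 250% relative to neutral control wells; inactive = the rest, any valid replicate at or below 250%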;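 note: OY570 slx delta 5 strain wells were the positive control but not used for scaling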
Cl transport mod = KCC2 (human) Cl- transport modulation; KCC2 cells, thallium flux FluoZin-2 fluorescence; hit rate 2.2% among 190,000; Q9H2X9; B-score of Tl+ flux slope (higher = more flux/activation; lower = inhibition) at 10 µM;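 active = thallium flux slope and its plate-corrected score both differing from the plate sample mean at a set confidence after two filtering rounds, in either direction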;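 note: slope of fluorescence scaled to starting intensity during 10 to 20 s after thallium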
AI-2 QS modul = Vibrio harveyi AI-2 quorum sensing modulation; Vibrio harveyi JMH597 AI-2 luminescence/OD600 ratio, 9 h; stronger effect = lower value; strain lacks LuxN and CqsS sensors; 0 = neutral-control median; activity change, % at 7.5 µM; hit rate 0.4% among 300,000; AID 2094; in the data active = activity change below about -75%, passing the limit was not always enough;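 note: luminescence divided by OD600 gain over 9 h not by final OD600 alone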
KCNQ1 pot = human KCNQ1 channel potentiation or activation; B-score at 10 µM; hit rate 0.35% among 310,000; P51787; AID 2648; CHO-K1 KCNQ1, thallium flux FluxOR fluorescence; stronger effect = higher value;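 active = fluorescence ratio B-score, a plate-corrected score, at least three library SD, with initial intensity B-score within 5 SD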
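Assay system: CHO-K1 cells stably expressing KCNQ1. Medium: assay buffer for compound exposure, DMSO matched across wells. Timing: 37 °C overnight plating, 90-min dark dye load, 20-min compound pretreatment. Signal: kinetic FluxOR fluorescence, 10 s baseline plus 110 s post-stimulus.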
hERG rescue = shields human hERG channel from block by proarrhythmic agents; Q12809; CHO-hERG, FluxOR thallium flux, dofetilide IC70 present; activation (rescue from dofetilide block), less the hit threshold, % at 10 µM; hit rate 0.51% among 310,000; AID 1511;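 active = activation above the mean of controls blocked by dofetilide plus 5 SD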;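 note: thallium influx through hERG after potassium depolarization seen as dye fluorescence rise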
KCNQ1 inh = blocks the human KCNQ1 potassium channel. P51787. CHO-K1 KCNQ1, FluxOR thallium flux fluorescence; stronger effect = higher value. B-score at 10 µM. hit rate 1.3% among 310,000;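 active = compounds whose thallium flux B-score, printed positive for inhibition, exceeds three library SD while starting fluorescence stays within three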;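 note: channel opened by potassium depolarization with thallium stimulus after 20 min compound exposure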
* = called active by the depositor. Most compounds without a hit are left out; they make up all but 4.2% or so of the library.

How did COc1ccc(/C=C2\Sc3ccc(C(=O)N4CCc5ccccc5C4)cc3N(C)C2=O)cc1 do in these assays?
Cl transport mod: -0.53; AI-2 QS modul: 14; KCNQ1 pot: inactive; hERG rescue: -13; KCNQ1 inh: inactive

What do the screens show for `COc1ccc(-c2csc(NC(=O)C3CCCCN3S(=O)(=O)c3ccccc3)n2)cc1` (stereo not drawn)?
SUMO Mot1 rescue: 14; Cl transport mod: 0.16; AI-2 QS modul: 6; KCNQ1 pot: 151*; hERG rescue: -8; KCNQ1 inh: inactive

How did COc1ccc(NC(=O)/C(C#N)=C/c2cccnc2)c(OC)c1 do in these assays?
SUMO Mot1 rescue: 12; AI-2 QS modul: 22; KCNQ1 pot: inactive; hERG rescue: -14; KCNQ1 inh: inactive

Results for O=C(Nc1c(C(=O)O)[nH]c2ccc(F)cc12)c1cccc(C(F)(F)F)c1 ?
SUMO Mot1 rescue: -24; Cl transport mod: -0.076; AI-2 QS modul: 25; KCNQ1 pot: inactive; hERG rescue: -7; KCNQ1 inh: inactive

Results for O=Cc1cccn1-c1c(C(=O)O)cnn1-c1ccccc1 ?
SUMO Mot1 rescue: 17; Cl transport mod: 0.61; AI-2 QS modul: 16; KCNQ1 pot: inactive; hERG rescue: -12; KCNQ1 inh: inactive

How did COCCCn1c(O)c(/C=C2\N=C(C#N)C(=Nc3ccc(C)cc3)O2)sc1=S do in these assays?
SUMO Mot1 rescue: -3; Cl transport mod: 0.3; AI-2 QS modul: 36; KCNQ1 pot: inactive; hERG rescue: -23; KCNQ1 inh: 12*

What do the screens show for `Cc1c(N2C(=O)c3ccccc3C2(O)c2ccccc2)c(=O)n(-c2ccccc2)n1C` (stereo not drawn)?
SUMO Mot1 rescue: 7; Cl transport mod: -0.014; AI-2 QS modul: 21; KCNQ1 pot: inactive; hERG rescue: -5; KCNQ1 inh: inactive

Results for COC(=O)c1sccc1NC(=O)c1cc(-c2ccc(C)cc2C)nc2ccccc12 ?
SUMO Mot1 rescue: 1; Cl transport mod: 1.4; AI-2 QS modul: 8; KCNQ1 pot: inactive; hERG rescue: -18; KCNQ1 inh: 8*

What do the screens show for `O=C(COC(=O)/C=C/c1ccc(Cl)cc1Cl)NCC1CCCO1` (stereo not drawn)?
SUMO Mot1 rescue: 1

How did CCOC(=O)C1=NN(C(=O)Cc2ccccc2)C(O)(c2ccc(Cl)cc2)C1 (stereo not drawn) do in these assays?
SUMO Mot1 rescue: 0; Cl transport mod: 1.3; AI-2 QS modul: 13; KCNQ1 pot: inactive; hERG rescue: -6; KCNQ1 inh: inactive

Results for O=[N+]([O-])c1ccc(/C=N/Nc2nc(N3CCCCCC3)nc(N3CCCCCC3)n2)o1 ?
SUMO Mot1 rescue: -18; Cl transport mod: -0.33; AI-2 QS modul: 14; KCNQ1 pot: inactive; hERG rescue: -12; KCNQ1 inh: 6*

How did COC(=O)C1=C(C)NC(=O)/C1=C\c1cc(C)n(-c2cccc(C)c2)c1C do in these assays?
AI-2 QS modul: 18; KCNQ1 pot: inactive; hERG rescue: -17; KCNQ1 inh: 9*

How did COc1ccccc1C1=Nn2c(nnc2C2CCCCC2)SC1 do in these assays?
SUMO Mot1 rescue: 354*

Results for COC(=O)CSc1nnc(COc2ccc3ccccc3c2)o1 ?
SUMO Mot1 rescue: 123; AI-2 QS modul: -17; KCNQ1 pot: inactive; hERG rescue: -1; KCNQ1 inh: inactive

What do the screens show for `COc1ccc(Nc2c3ccccc3nc3ccccc23)cc1`?
SUMO Mot1 rescue: -8; AI-2 QS modul: 10; KCNQ1 pot: inactive; hERG rescue: -12; KCNQ1 inh: inactive

Results for COc1cc(NC(=S)NCCC(c2ccccc2)c2ccccc2)cc(OC)c1 ?
SUMO Mot1 rescue: 1; Cl transport mod: -0.32; AI-2 QS modul: 11; KCNQ1 pot: inactive; hERG rescue: -10; KCNQ1 inh: 6*

Results for Cc1ccc(C(=O)NC(=S)NNC(=O)COc2ccccc2C)cc1 ?
SUMO Mot1 rescue: -4; Cl transport mod: 31*; AI-2 QS modul: 19; KCNQ1 pot: inactive; hERG rescue: -12; KCNQ1 inh: inactive

How did CN(C)c1ccc(/C=c2/sc3n(c2=O)NC2(c4ccccc4)N(C)C(=O)N(C)C2(c2ccccc2)N=3)cc1 (stereo not drawn) do in these assays?
SUMO Mot1 rescue: 19; Cl transport mod: 0.63; AI-2 QS modul: 32; KCNQ1 pot: inactive; hERG rescue: -12; KCNQ1 inh: inactive

What do the screens show for `Cc1ccc(C(=O)O)cc1NC(=S)NC(=O)c1ccc(-c2ccccc2)cc1`?
SUMO Mot1 rescue: 22; Cl transport mod: -3.8; AI-2 QS modul: 29; KCNQ1 pot: inactive; hERG rescue: -8; KCNQ1 inh: inactive

Screens from PubChem BioAssay.
